An excerpt weighted towards active compounds, which were near 3.5% of everything screened.
ERAP1 HTS inh – human ERAP1 aminopeptidase inhibitors, primary screen, biochemical, single point, plate reader; hit rate 0.15% among 340,000; recombinant ERAP1, Leu-AMC fluorescence, 60 min; inhibition, % at 10.7 µM; AID 652197, 2013; Endoplasmic reticulum aminopeptidase 1 (Homo sapiens), Q9NZ08;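 active means mean replicate inhibition of at least 30%, or all replicates individually reaching that 30% level; inactive means mean below 30% and not every replicate reaching it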
Target sequence (Q9NZ08 whole entry, looked up): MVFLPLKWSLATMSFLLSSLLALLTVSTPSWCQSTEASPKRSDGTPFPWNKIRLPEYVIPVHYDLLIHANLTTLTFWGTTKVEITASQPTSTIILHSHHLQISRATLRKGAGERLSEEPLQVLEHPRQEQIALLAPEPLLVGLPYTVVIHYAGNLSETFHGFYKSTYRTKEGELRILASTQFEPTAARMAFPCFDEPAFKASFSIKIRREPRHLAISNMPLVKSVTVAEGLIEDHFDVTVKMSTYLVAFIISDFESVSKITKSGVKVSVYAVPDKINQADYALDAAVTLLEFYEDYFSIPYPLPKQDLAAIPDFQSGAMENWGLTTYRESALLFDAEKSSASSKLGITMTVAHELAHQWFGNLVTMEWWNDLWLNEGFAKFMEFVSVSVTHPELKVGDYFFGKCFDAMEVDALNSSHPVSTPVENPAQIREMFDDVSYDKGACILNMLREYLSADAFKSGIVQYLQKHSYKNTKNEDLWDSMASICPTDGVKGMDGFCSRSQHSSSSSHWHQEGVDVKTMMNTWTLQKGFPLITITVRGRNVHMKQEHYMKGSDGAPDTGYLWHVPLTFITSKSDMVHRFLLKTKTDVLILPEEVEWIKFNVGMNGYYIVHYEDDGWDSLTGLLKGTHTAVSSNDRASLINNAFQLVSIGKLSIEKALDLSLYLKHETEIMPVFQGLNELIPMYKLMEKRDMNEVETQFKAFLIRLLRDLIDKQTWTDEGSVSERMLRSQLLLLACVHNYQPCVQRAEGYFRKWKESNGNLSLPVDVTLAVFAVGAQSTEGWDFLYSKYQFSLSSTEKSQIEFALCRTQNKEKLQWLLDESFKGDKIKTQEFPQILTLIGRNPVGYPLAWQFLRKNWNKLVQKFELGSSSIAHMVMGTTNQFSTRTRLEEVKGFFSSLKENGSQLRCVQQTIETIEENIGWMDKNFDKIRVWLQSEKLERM
HIV Env fusion – inhibitors of HIV-1 Env-driven cell-cell fusion, primary screen, HeLa-JRFL effector, CEM21 target cells, luciferase; hit rate 1.1% among 360,000; inhibition, % at 12.3 µM;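 active means mean replicate inhibition score of at least 50 and every replicate individually at or above 50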
PGC1a acetyl inh – inhibitors of PGC1a acetylation signal, primary screen, cell-based, U2OS, AlphaScreen, inhibitor mode; AlphaScreen anti-acetyl-lysine; with virally co-expressed GCN5 acetyltransferase; inhibition, % at 15.6 µM; hit rate 0.17% among 350,000; AID 651687, 2012;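 active means every replicate shows inhibition of at least 40%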
FGF22 binding – binders of human FGF22 protein, primary screen, FGF22 synaptogenesis inhibitor project, biophysical, thermal shift, single point. Fibroblast growth factor 22 (Homo sapiens), Q9HCT0. activity (Tm shift, normalised), % at 9.99 µM. recombinant FGF22 thermal shift, SYPRO orange fluorescence; percent of sucrose octasulfate shift, DMSO zero. hit rate 1.5% among 340,000. AID 651658, 2012;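 active means mean Tm shift, scaled 0 neutral to 100 positive control, at about 1.3% or above, every replicate too, limit read from the data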
Ecoli rRNA inh – reduced GFP signal of wild-type E. coli, primary screen, bacterial rRNA inhibitor project, GFP/RFP fluorescence, OD600, single point | AID 720706, 2013 | GFP signal change (wild-type ribosome), % (test concentration not listed) | E. coli WT GFP vs humanized-ribosome RFP mutants, 24 h; hits give low values; DMSO median 0, no signal -100 | hit rate 1.6% among 350,000;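 active means significant combined selectivity score with lowered wild-type GFP, culture density cut under 30%, mutant RFP and density less affected; inactive means any of these conditions unmet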
Cneo AK release – Cryptococcus neoformans cell lysis inducers, primary screen, AK release luminescence, single concentration; C. neoformans lysis, adenylate kinase release luminescence, 4 h; normalised: neutral wells 0, clomiphene wells 100; lysis activity, % at 15 µM; hit rate 0.2% among 360,000; AID 651654, 2012;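 active means mean lysis activity across replicates of at least 80%, whatever share of replicates individually reach that level; inactive means mean lysis activity below 80%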
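Material – log-phase Cryptococcus neoformans yeast cells · Input – 5 × 10^6 yeast cells/mL · Medium – fresh YPD growth medium · Doses – single compound concentration per well · Timing – static 4 h at 37 °C with compound, 1 h detection · Detection – adenylate kinase release luminescence · Read-out – signal increase indicating cell lysis · Control set – Clomiphene as positive lysis control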
Of the large screens only hits and unclear results are named; the others gave an inactive call; [ ] = dose if it differs, or a comment.

COc1ccc(NC(=O)c2ccc(NC(=O)CN3CCN(c4ccc(O)cc4)CC3)cc2)cc1	none (no result: HIV Env fusion)
Fc1ccc(CNC(=S)NCc2ccc(F)cc2)cc1	PGC1a acetyl inh 87.1, Ecoli rRNA inh -31.1 (no result: Cneo AK release)
CC(C)CNC(=O)CSc1nnc2ccccn12	FGF22 binding 43.1 (no result: PGC1a acetyl inh, Ecoli rRNA inh, Cneo AK release)
O=[N+]([O-])c1ccc(N2CCN(Cc3ccc([N+](=O)[O-])o3)CC2)cc1	Ecoli rRNA inh -23
COc1ccc(C)cc1NS(=O)(=O)c1cn(C)nc1C	FGF22 binding 43 (no result: Cneo AK release)
O=c1cc(Cc2ccc([N+](=O)[O-])cc2)[nH]c(=O)[nH]1	none (no result: PGC1a acetyl inh, Cneo AK release)
O=C(Cn1cnc2ccccc2c1=O)Nc1ccc2c(c1)CCC2	none (no result: ERAP1 HTS inh, FGF22 binding, Ecoli rRNA inh)
COc1ccc2nc(SCC(=O)NCCc3ccccc3)[nH]c2c1	Ecoli rRNA inh -24 (no result: PGC1a acetyl inh, Cneo AK release)
O=C(CNCC(=O)Nc1ccc(F)c(F)c1F)Nc1ccc(F)c(F)c1F	none
CS(=O)(=O)N1CC(=O)N2[C@@H](CO)[C@H](c3ccc(C#Cc4ccccc4)cc3)[C@@H]2C1	none (no result: HIV Env fusion, FGF22 binding, Cneo AK release)
Cc1ccc(S(=O)(=O)NCc2ccccc2)cc1C(=O)N1CCCCCCC1	HIV Env fusion 66
CC(=O)c1sc(=S)n(Cc2ccccc2)c1C	none
CN(C)CC#Cc1ccc([C@H]2[C@H](CO)N3CCCCN(CC4CCOCC4)C[C@@H]23)cc1	none (no result: HIV Env fusion)
CCOc1ccc(OCc2ccc(C(=O)N3CCCCC3)o2)cc1	none
Cc1cccc(C(P(=O)(c2ccccc2)c2ccccc2)P(=O)(c2ccccc2)c2ccccc2)n1	HIV Env fusion 64 (no result: ERAP1 HTS inh, PGC1a acetyl inh, FGF22 binding, Ecoli rRNA inh, Cneo AK release)
CC(C)(C)c1ccc(-c2nc3[nH]c(=O)cc(NC(=O)c4ccco4)n3n2)cc1	FGF22 binding 13.7
CC(=O)N[C@H]1CC[C@@H](CCNC(=O)C2CCC2)O[C@H]1CO	Cneo AK release 112
COC(=O)C1=C(C)N(Cc2ccc(Br)cc2)C(=S)NC1c1cccc(OC)c1 (stereo unspecified)	none (no result: PGC1a acetyl inh, Cneo AK release)
CCc1ccc(C(C)NC(=S)NCc2ccc(F)cc2)cc1 (stereo unspecified)	Cneo AK release 115.0
COc1cc2ccc(=O)oc2c(CC=C(C)C)c1OC	none (no result: HIV Env fusion, Ecoli rRNA inh)
Nc1nc(Nc2ccccc2)nc(NCc2ccccc2)c1[N+](=O)[O-]	Ecoli rRNA inh -15 (no result: PGC1a acetyl inh, Cneo AK release)
COc1ccccc1/C=C\C(=O)NCC(=O)N/N=C/c1ccc(O)cc1O	Ecoli rRNA inh -29
COc1ccc(C2=NOC(Cn3nc(C(=O)NCc4cccc(Br)c4)cc3-c3ccccc3)C2)cc1 (stereo unspecified)	HIV Env fusion 85
O=C(COC(=O)c1ccc(S(=O)(=O)Nc2ccccc2)cc1)NCCC1=CCCCC1	FGF22 binding 44 (no result: PGC1a acetyl inh, Cneo AK release)
CCN(C(=O)c1ccc(Cl)c([N+](=O)[O-])c1)c1ccccc1	none (no result: Cneo AK release)
O/N=C\c1ccccc1Oc1ccc(F)cc1	Ecoli rRNA inh -24.8 (no result: PGC1a acetyl inh, Cneo AK release)
CC(NC(=O)c1ccccc1Br)c1nnc(SCc2ccc([N+](=O)[O-])cc2)n1C (stereo unspecified)	none (no result: HIV Env fusion, PGC1a acetyl inh, Cneo AK release)
COc1cccc(CNC(=O)[C@H]2CCCN2C(=O)[C@H]2CCCN2C(=O)c2cccs2)c1	none (no result: PGC1a acetyl inh, Cneo AK release)
CN(NC1OC(=O)c2ccccc21)c1c([N+](=O)[O-])cc(C(F)(F)F)cc1[N+](=O)[O-] (stereo unspecified)	none
COc1ccc2oc(=N)c(C(=O)Nc3ccc(C)cc3)cc2c1	none (no result: PGC1a acetyl inh)
O=C(N[C@@H]1CC[C@H](CCNS(=O)(=O)c2ccc(F)cc2)O[C@@H]1CO)C1CC1	HIV Env fusion 59[16.7 µM]
COc1ccc([C@@H]2CC=C(C(=O)O)[C@H](c3ccc(F)cc3)N2S(=O)(=O)c2ccc(Cl)cc2)cc1	Ecoli rRNA inh -17.9
CO[C@H]1CN(C)C(=O)c2ccc(NS(=O)(=O)CC(F)(F)F)cc2OC[C@H](C)N(Cc2cccnc2)C[C@@H]1C	none
Cc1ccc(OCCC(=O)OCC(=O)NCCc2ccccc2)cc1	Ecoli rRNA inh -22 (no result: PGC1a acetyl inh, Cneo AK release)
CCOC(=O)CC1C(=O)NCCN1S(=O)(=O)c1cccc(C(F)(F)F)c1 (stereo unspecified)	none
COc1ccccc1OCC(=O)Nc1ccc(S(=O)(=O)N2CCOCC2)cc1	none
N#CC(C#N)=C(Nc1ccc(F)cc1)SCc1cccc(Br)c1	HIV Env fusion 65 (no result: Ecoli rRNA inh)
